# Assay results pooled from the literature.
# Compare with care: the assays were run in different laboratories.
# ABCG2: Broad substrate specificity ATP-binding cassette transporter ABCG2 (ABCG2, Homo sapiens, UniProt Q9UNQ0)
Compound,target or system,test,test system,setting,endpoint,result
Cc1cc(C)cc(NC(=O)CN(C)S(=O)(=O)c2ccc3[nH]c4c(c3c2)CCCC4)c1,K562,cell growth or viability,,,IC50,12.8 µM
CCOC(=O)[C@@]12C[C@@H]1[C@@H](n1ccc3c(NC)nc(C#Cc4ccc(Cl)s4)nc31)[C@H](O)[C@@H]2O,,,"male Sprague-Dawley rat, plasma","oral, 3 mg/kg, 8 h",concentration,3.68 ng/mL
Cc1noc(C)c1Cn1cc(N2C(=O)CN(Cc3cccc(O)c3)C2=O)cn1,,,"male Sprague-Dawley rat, plasma","oral, 100 mg/kg, 12 h",concentration,11.4 ng/mL
CCC1(C)CC(OC(=O)CSc2nnc(N)[nH]2)C2(C)C(C)CCC3(CCC(=O)C32)C(C)C1O (stereo not shown),K562,cell growth or viability,,,IC50,21.3 µM
COc1cc(Nc2ncc(F)c(Nc3ccc4c(n3)NC(=O)C(C)(C)O4)n2)cc(OC)c1OC,ABCG2,"transporter uptake, inhibitor",,cell membranes,Ki,0.065 µM
O=C(O)CSc1nnc(Br)n1-c1ccc(C2CC2)c2ccccc12,ABCG2,"transporter uptake, inhibitor",Caco-2,"100 µM, 2 h",inhibition,38%
"CO[C@H](C(=O)N1Cc2c(-c3ccc(C(=O)N4CCCc5ccccc54)cc3)cnn2C[C@H]1C(C)C)c1ccccc1 (single isomer, unassigned)",ABCG2,,"dog, MDCK-MDR1",,Papp B→A,8.4 ×10⁻⁶ cm/s
C/C(O)=C(\C#N)C(=O)Nc1ccc(C(F)(F)F)cc1,ABCG2,,Caco-2,"1 µM, 2 h, pH 7.4",Papp B→A,33.4 ×10⁻⁶ cm/s
CC(C)[C@@H]1Cn2ncc(-c3ccc(C(=O)N4CCCc5ccccc54)cc3)c2CN1C(=O)Cc1ccccc1,ABCG2,,"dog, MDCK-MDR1",,Papp B→A,5.2 ×10⁻⁶ cm/s
COc1cccc(-c2n[nH]c(SCc3ccccn3)n2)c1OC,,,"female Sprague-Dawley rat, plasma","intravenous, 1 mg/kg, 8 h, single dose",concentration,24.7 ng/mL
C=CC1(C)CC(OC(=O)CSc2nc3ccccc3s2)C2(C)C(C)CCC3(CCC(=O)C32)C(C)C1O (stereo not shown),K562,cell growth or viability,,,IC50,38.2 µM
CCc1cc(-c2noc(-c3cc(OC)nc(C4CCCC4)c3)n2)cc(C)c1OC[C@@H](O)CO,,,"Wistar rat, plasma","oral, 1 mg/kg, 6 h, single dose",concentration,41.1 ng/mL
"CO[C@H](C(=O)N1Cc2c(-c3ccc(C(=O)N4CCCc5ccccc54)cn3)cnn2C[C@H]1C(C)C)c1cnn(C)c1 (single isomer, unassigned)",ABCG2,,"dog, MDCK-MDR1",,Papp B→A,30.6 ×10⁻⁶ cm/s
Nc1ccc(S(=O)(=O)NC(=O)/C=C\c2ccccc2Cl)cc1,K562,cell growth or viability,,,IC50,> 200 µM
"CO[C@@H](C(=O)N1Cc2c(-c3ccc(C(=O)N4CCCc5ccccc54)cc3)cnn2C[C@H]1C(C)C)c1cnn(C)c1 (single isomer, unassigned)",ABCG2,,"dog, MDCK-MDR1",,Papp B→A,33.7 ×10⁻⁶ cm/s
C=CC1(C)CC(OC(=O)CSCCCCCN(C)C)C2(C)C(C)CCC3(CCC(=O)C32)C(C)C1O (stereo not shown),K562,cell growth or viability,,,IC50,9.67 µM
COc1ccc2c(=O)n(C)c(-c3ccccc3)nc2c1,,,"male Sprague-Dawley rat, spleen","oral, 30 mg/kg, 15 min",concentration,7.53 ng/mL
CCCN/C(=N/C)c1ccc(NC(=O)c2ccc(C(=O)Nc3ccc(/C(=N\C)NCCC)cc3)cc2)cc1,K562,cell growth or viability,,,IC50,10.1 µM
C[C@H](C(=O)N1Cc2c(-c3ccc(C(=O)N4CCCc5ccccc54)cc3)cnn2C[C@@H]1C)c1ccccc1,ABCG2,,"dog, MDCK-MDR1",,Papp B→A,13.4 ×10⁻⁶ cm/s
